Assays:
SNB-19 = experiment: NCI one-dose screen: SNB-19; type: cell-based; conditions: Homo sapiens, SNB-19, read-out: Growth inhibition percentage (GI %)
Procedure, shortened: (§1)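 Cells grown in RPMI 1640 with 5% FBS and 2 mM L-glutamine, seeded at 5000–40,000 cells/well, preincubated 24 h at 37 °C and 5% CO2. Time-zero plates were TCA-fixed. Test compound (DMSO stock diluted in gentamicin medium) was added at a final 10^-5 M for 48 h. Cells were TCA-fixed (80% for suspension lines), SRB-stained and read at 515 nm. GI% = 100 − % growth versus untreated control.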

SF-539 = experiment: NCI one-dose screen: SF-539; type: cell-based; conditions: Homo sapiens, SF-539, read-out: Growth inhibition percentage (GI %)
Procedure, shortened: as §1

NCI 58 human cell lines = experiment: NCI one-dose screen: whole panel summary; type: cell-based
Procedure, shortened: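 NCI 58-line single-dose screen in nine subpanels. Cells were exposed for 48 h at 37 °C to a final 10 µM test compound. Growth was measured by sulforhodamine B staining against time-zero and untreated-control plates. For each compound, percent growth relative to untreated cells was averaged across the panel as mean % growth. GI% per line = 100 − % growth.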

MCF7 = experiment: NCI one-dose screen: MCF7; type: cell-based; conditions: Homo sapiens, MCF7, read-out: Growth inhibition percentage (GI %)
Procedure, shortened: as §1

SR = experiment: NCI one-dose screen: SR; type: cell-based; conditions: Homo sapiens, read-out: Growth inhibition percentage (GI %)
Procedure, shortened: (§2)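 Human tumour lines grown in RPMI 1640 with 5% FBS and 2 mM L-glutamine, seeded at 5000–40,000 cells/well, 24 h at 37 °C, 5% CO2. Time-zero plates TCA-fixed. Test compound (DMSO stock at 400× final) added to a final 10 µM, 48 h at 37 °C. Cells fixed with cold TCA (50% adherent, 80% suspension) and stained with sulforhodamine B; absorbance read at 515 nm. GI% = 100 − % growth relative to untreated control.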

EKVX = experiment: NCI one-dose screen: EKVX; type: cell-based; conditions: Homo sapiens, read-out: Growth inhibition percentage (GI %)
Procedure, shortened: as §1

K-562 = experiment: NCI one-dose screen: K-562; type: cell-based; conditions: Homo sapiens, K562, read-out: Growth inhibition percentage (GI %)
Procedure, shortened: as §1

OVCAR-3 = experiment: NCI one-dose screen: OVCAR-3; type: cell-based; conditions: Homo sapiens, OVCAR-3, read-out: Growth inhibition percentage (GI %)
Procedure, shortened: as §1

786-0 = experiment: NCI one-dose screen: 786-0; type: cell-based; conditions: Homo sapiens, 786-0, read-out: Growth inhibition percentage (GI %)
Procedure, shortened: as §1

RXF 393 = experiment: NCI one-dose screen: RXF 393; type: cell-based; conditions: Homo sapiens, RXF 393, read-out: Growth inhibition percentage (GI %)
Procedure, shortened: as §1

HCT-116 = experiment: NCI one-dose screen: HCT-116; type: cell-based; conditions: Homo sapiens, HCT-116, read-out: Growth inhibition percentage (GI %), HCT-116, colon cancer; single dose 10 μM
Procedure, shortened: as §1

NCI-H460 = experiment: NCI one-dose screen: NCI-H460; type: cell-based; conditions: Homo sapiens, NCI-H460, read-out: Growth inhibition percentage (GI %)
Procedure, shortened: as §1

SK-MEL-2 = experiment: NCI one-dose screen: SK-MEL-2; type: cell-based; conditions: Homo sapiens, SK-MEL-2, read-out: Growth inhibition percentage (GI %)
Procedure, shortened: as §1

HCC-2998 = experiment: NCI one-dose screen: HCC-2998; type: cell-based; conditions: Homo sapiens, HCC 2998, read-out: Growth inhibition percentage (GI %)
Procedure, shortened: as §1

MOLT-4 = experiment: NCI one-dose screen: MOLT-4; type: cell-based; conditions: Homo sapiens, MOLT-4, read-out: Growth inhibition percentage (GI %)
Procedure, shortened: as §1

[1] = test system: newly formed blood capillaries of HET-CAM; experiment: HET-CAM angiogenesis study; type: in vivo, hen
Procedure, shortened: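 Fertilized hen eggs were incubated 9 days at 37 °C with rotation, in groups of three. Test compound at 40 μM in 40 μL of 40% DMSO in saline was dropped onto a 5 mm filter-paper disc on the CAM. Control got 40 μL vehicle. On day 11 each egg was angiographed. Newly formed small vessels within a 100 mm2 circle were counted by image analysis. One-way ANOVA with Dunnett's test.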

MDA-MB-231 = experiment: NCI one-dose screen: MDA-MB-231; type: cell-based; conditions: Homo sapiens, MDA-MB-231, read-out: Growth inhibition percentage (GI %)
Procedure, shortened: as §1

chick embryos / HET-CAM = experiment: HET-CAM mortality and toxicity; type: in vivo, hen; conditions: 40 μM, 40 μL in 40% DMSO in sterile saline, applied 9th day, examined 11th day
Procedure, shortened: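 Hen eggs were incubated at 37 °C with 2-hourly rotation and candled on day 5; dead eggs were excluded. A window was opened and taped. On day 9, 40 μL of test compound (40 or 100 μM, in 40% or 100% DMSO in saline) went onto a 5 mm filter disc at a low-vessel-density CAM area, 3 eggs/concentration. Embryo toxicity and mortality were assessed by candling on day 11.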

A549/ATCC = experiment: NCI one-dose screen: A549/ATCC; type: cell-based; conditions: Homo sapiens, A549, read-out: Growth inhibition percentage (GI %)
Procedure, shortened: as §1

T-47D = experiment: NCI one-dose screen: T-47D; type: cell-based; conditions: Homo sapiens, T47D, read-out: Growth inhibition percentage (GI %)
Procedure, shortened: as §2

PC-3 = experiment: NCI one-dose screen: PC-3; type: cell-based; conditions: Homo sapiens, PC-3, read-out: Growth inhibition percentage (GI %)
Procedure, shortened: as §1

TK-10 = experiment: NCI one-dose screen: TK-10; type: cell-based; conditions: Homo sapiens, TK-10, read-out: Growth inhibition percentage (GI %)
Procedure, shortened: as §2

VEGFR2 = conditions: cited from earlier work
c-Met kinase = conditions: read-out: IC50 c-Met; cited from earlier work
multiple tyrosine kinase = conditions: target not named at the place (multiple tyrosine kinase; context VEGFR2) ref 14; cited from earlier work
[2] = 40 μM, versus 40% DMSO negative control

O=C1Nc2ccccc2C1=NNc1nnc2n1N=C(c1ccccc1)CS2 [6a, 3-(2-(6-Phenyl-7H-[1,2,4]triazolo[3,4-b][1,3,4]thiadiazin-3-yl)hydrazineylidene)indolin-2-one]
inhibition at 10 µM (SNB-19): 17%
inhibition at 10 µM (SF-539): 18%
GI (range over the susceptible cell lines listed in the sentence) (NCI 58 human cell lines; single dose 10 μM, cell lines as listed in the sentence): 35–57%
inhibition at 10 µM (MCF7): 29%
inhibition at 10 µM (SR): 23%
inhibition at 10 µM (EKVX): 13%
inhibition at 10 µM (K-562): 23%
inhibition at 10 µM (OVCAR-3): 12%
inhibition at 10 µM (786-0): 19%
inhibition at 10 µM (RXF 393): 18%
inhibition at 10 µM (HCT-116): 14%
inhibition at 10 µM (NCI-H460): 17%
inhibition at 10 µM (SK-MEL-2): 13%
inhibition at 10 µM (HCC-2998): 19%
inhibition at 10 µM (MOLT-4): 13%
increase in the number of newly formed blood capillaries [1, 2]: 33%
inhibition at 10 µM (MDA-MB-231): 12%

Cc1ccc(C2=Nn3c(NN=C4C(=O)Nc5ccccc54)nnc3SC2)cc1 [6c, 3-(2-(6-(p-Tolyl)-7H-[1,2,4]triazolo[3,4-b][1,3,4]thiadiazin-3-yl)hydrazineylidene)-indolin-2-one]
toxicity / mortality against HET-CAM and the chick embryos (chick embryos / HET-CAM): toxic

COc1ccc(C2=Nn3c(N/N=C4\C(=O)Nc5ccc(F)cc54)nnc3SC2)cc1 [6j, 5-Fluoro-3-(2-(6-(4-methoxyphenyl)-7H-[1,2,4]triazolo[3,4-b][1,3,4]thiadiazin-3-yl) hydrazineylidene)indolin-2-one]
toxicity / mortality against HET-CAM and the chick embryos (chick embryos / HET-CAM): toxic

COc1ccc(C2=Nn3c(NN=C4C(=O)Nc5ccc(Cl)cc54)nnc3SC2)cc1 [6l, 5-Chloro-3-(2-(6-(4-methoxyphenyl)-7H-[1,2,4]triazolo[3,4-b][1,3,4]thiadiazin-3-yl)hydrazineylidene)indolin-2-one]
inhibition at 10 µM (A549/ATCC): 23%
sensitive cell lines no. (NCI 58 human cell lines; number of cell lines of the panel with GI % shown (higher than 10%), 10 μM): 6
inhibition at 10 µM (SR): 23%
inhibition at 10 µM (K-562): 15%

COc1ccc(C2=Nn3c(NN=C4C(=O)Nc5ccc(OC)cc54)nnc3SC2)cc1 [6n, 5-Methoxy-3-(2-(6-(4-methoxyphenyl)-7H-[1,2,4]triazolo[3,4-b][1,3,4]thiadiazin-3-yl)hydrazineylidene)indolin-2-one]
inhibition at 10 µM (A549/ATCC): 29%
inhibition at 10 µM (T-47D): 15%
inhibition at 10 µM (K-562): 19%
inhibition at 10 µM (PC-3): 10%
inhibition at 10 µM (TK-10): 17%
inhibition at 10 µM (MOLT-4): 12%
change in the number of blood vessels (in words) [1, 2]: significant decrease
reduction in the number of newly formed blood capillaries (angiogenesis) ([1]; 40 μM, versus 40% DMSO negative control, 11th day): 27%

COc1ccc(C2=Nn3c(NN=C4C(=O)N(C)c5ccc(Cl)cc54)nnc3SC2)cc1 [6u, 5-Chloro-3-(2-(6-(4-methoxyphenyl)-7H-[1,2,4]triazolo[3,4-b][1,3,4]thiadiazin-3-yl)hydrazineylidene)-1-methylindolin-2-one]
toxicity / mortality against HET-CAM and the chick embryos (chick embryos / HET-CAM): toxic

CCCN1C(=O)C(=NNc2nnc3n2N=C(c2ccc(OC)cc2)CS3)c2cc(Cl)ccc21 [6w, 5-Chloro-3-(2-(6-(4-methoxyphenyl)-7H-[1,2,4]triazolo[3,4-b][1,3,4]thiadiazin-3-yl)hydrazineylidene)-1-propylindolin-2-one]
toxicity / mortality against HET-CAM and the chick embryos (chick embryos / HET-CAM): toxic

COc1ccc(C2=Nn3c(NN=C4C(=O)N(Cc5ccccc5)c5ccccc54)nnc3SC2)cc1 [6x, 1-Benzyl-3-(2-(6-(4-methoxyphenyl)-7H-[1,2,4]triazolo[3,4-b][1,3,4]thiadiazin-3-yl)hydrazineylidene)indolin-2-one]
change in the number of blood vessels (in words) [1, 2]: significant decrease

C[C@@H]1C[C@H]2[C@@H]3CCC4=CC(=O)C=C[C@]4(C)[C@@]3(F)[C@@H](O)C[C@]2(C)[C@@]1(O)C(=O)CO [DEXA, dexamethasone, reference compound]
reduction in the number of newly formed blood capillaries ([1]; DEXA 0.02 μg, positive control, versus 40% DMSO, P < 0.001): 54%

Cc1[nH]c(/C=C2\C(=O)Nc3ccccc32)c(C)c1CCC(=O)O [Orantinib]
Ki (VEGFR2; read-out: Ki VEGFR2): 9 nM

Cc1[nH]c(/C=C2\C(=O)Nc3ccc(S(=O)(=O)N(C)c4cccc(Cl)c4)cc32)c(C)c1C(=O)N1CCN(C)CC1 [SU11274]
IC50 (c-Met kinase): 12 nM

Cc1[nH]c(/C=C2\C(=O)Nc3ccc(F)cc32)c(C)c1C(=O)NC[C@H](O)CN1CCOCC1 [SU14813]
IC50 (VEGFR2; read-out: IC50 VEGFR2): 40 nM

CCN(CC)CCNC(=O)c1c(C)[nH]c(/C=C2\C(=O)Nc3ccc(F)cc32)c1C [sunitinib]
Ki (multiple tyrosine kinase): 9 nM

Source: publication PMC7408256 (ACS Omega, 2020)
